Assay results from ChEMBL document CHEMBL3414503, “Distinct novel quinazolinone exhibits selective inhibition in MGC-803 cancer cells by dictating mutant p53 function” (Eur J Med Chem, 2015).
pIC50: −log10 of the molar value. Activity calls are given as the source filed them. No cut-off for these calls is given here.

Experiments:
MGC-803 [1] = test: Cytotoxicity against human MGC803 cells assessed as cell viability after 48 hrs by MTT assay; format: functional, cell-based; details: MGC-803, 48 h
Outline: (§1)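 Cells were trypsinized, seeded in 96-well plates at 2 × 10³ cells/well and grown for 24 h. Medium was then replaced with compound solutions (in DMSO, range from 0.1) for 48 h, and viability was read by MTT. Cancer lines were grown in RPMI 1640 + 10% FCS. IC50 from 3 independent experiments, each in triplicate.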

[2] = tested on: Cellular tumor antigen p53 (Homo sapiens), P04637 [UNDEFINED MUTATION]; test: Inhibition of P53 mutant phosphorylation at s392 in human MGC803 cells at 1 to 10 uM after 24 hrs by Western blot analysis; format: cell-based; details: MGC-803
Outline: (§2)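 MGC-803 cells, 3 × 10⁵ per well of a 6-well plate, exposed to compound for 24 h. Cells were washed in ice-cold PBS and lysed in sample buffer, then run on SDS-PAGE and transferred to nitrocellulose. Blots were probed with primary antibodies and […] anti-rabbit IgG and developed by ECL.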

[3] = tested on: Cellular tumor antigen p53 (Homo sapiens), P04637 [UNDEFINED MUTATION]; test: Inhibition of P53 mutant acetylation at k373 in human MGC803 cells at 1 to 10 uM after 24 hrs by Western blot analysis; format: cell-based; details: MGC-803; outline: as §2
MGC-803 [4] = test: Cytotoxicity against human MGC803 cells assessed as cell viability at 1 to 10 uM after 48 hrs by MTT assay; format: functional, cell-based
HepG2 = test: Cytotoxicity against human HepG2 cells assessed as cell viability after 48 hrs by MTT assay; format: functional, cell-based; details: HepG2, 48 h; outline: as §1
NCI-H460 = test: Cytotoxicity against human NCI-H460 cells assessed as cell viability after 48 hrs by MTT assay; format: functional, cell-based; details: NCI-H460, 48 h; outline: as §1
A-375 = test: Cytotoxicity against human A375 cells assessed as cell viability after 48 hrs by MTT assay; format: functional, cell-based; details: A-375, 48 h; outline: as §1
MGC-803 [5] = test: Cell cycle arrest in human MGC803 cells assessed as accumulation at G0/G1 phase at 10 uM after 48 hrs by propidium iodide staining-based FACS analysis relative to control; format: functional
MGC-803 [6] = test: Cell cycle arrest in human MGC803 cells assessed as accumulation at G2/M phase at 10 uM after 48 hrs by propidium iodide staining-based FACS analysis relative to control; format: functional
MGC-803 [7] = test: Cell cycle arrest in human MGC803 cells assessed as accumulation at sub G1 phase at 1 uM after 48 hrs by propidium iodide staining-based FACS analysis relative to control; format: functional
MGC-803 [8] = test: Cell cycle arrest in human MGC803 cells assessed as accumulation at G2/M phase at 1 uM after 48 hrs by propidium iodide staining-based FACS analysis relative to control; format: functional
MGC-803 [9] = test: Cell cycle arrest in human MGC803 cells assessed as accumulation at S phase at 10 uM after 48 hrs by propidium iodide staining-based FACS analysis relative to control; format: functional
MGC-803 [10] = test: Cell cycle arrest in human MGC803 cells assessed as accumulation at G0/G1 phase at 1 uM after 48 hrs by propidium iodide staining-based FACS analysis relative to control; format: functional
MGC-803 [11] = test: Cell cycle arrest in human MGC803 cells assessed as accumulation at S phase at 1 uM after 48 hrs by propidium iodide staining-based FACS analysis relative to control; format: functional
MGC-803 [12] = test: Cell cycle arrest in human MGC803 cells assessed as accumulation at sub G1 phase at 10 uM after 48 hrs by propidium iodide staining-based FACS analysis relative to control; format: functional

Chain of Cellular tumor antigen p53 (Homo sapiens), P04637 [UNDEFINED MUTATION] (P04637 whole entry, looked up, stated change not applied): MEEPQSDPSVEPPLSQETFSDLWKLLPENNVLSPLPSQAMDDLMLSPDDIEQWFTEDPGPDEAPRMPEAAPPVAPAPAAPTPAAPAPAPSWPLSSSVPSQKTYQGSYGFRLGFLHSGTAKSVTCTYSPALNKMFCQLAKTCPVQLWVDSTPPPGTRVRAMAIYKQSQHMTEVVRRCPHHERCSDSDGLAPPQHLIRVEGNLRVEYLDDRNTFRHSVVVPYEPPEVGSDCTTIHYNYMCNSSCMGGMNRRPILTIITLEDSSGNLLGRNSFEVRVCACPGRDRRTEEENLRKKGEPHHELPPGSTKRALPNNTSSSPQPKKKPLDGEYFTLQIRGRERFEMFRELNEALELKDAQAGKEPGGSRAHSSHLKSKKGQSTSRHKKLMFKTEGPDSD

| SMILES | pIC50 (MGC-803 [1]) | pIC50 (HepG2) | pIC50 (NCI-H460) | pIC50 (A-375) | further results |
| --- | --- | --- | --- | --- | --- |
| COc1cc2nc(/C=C/c3ccc(F)cc3)n(CCCN(C)C)c(=O)c2cc1OC | < 4.70 | < 4.70 | < 4.70 | – | inhibition [2]: inactive; inhibition [3]: inactive; Activity (MGC-803 [4]): inactive |
| CN(C)CCCn1c(/C=C/c2cccc(O)c2)nc2ccccc2c1=O | < 4.70 | 5.21 | < 4.70 | < 4.70 | – |
| CN(C)CCn1c(/C=C/c2cccc(O)c2)nc2ccccc2c1=O | < 4.70 | < 4.70 | < 4.70 | < 4.70 | – |
| CCCCn1c(/C=C/c2ccc(F)cc2)nc2ccccc2c1=O | < 4.70 | < 4.70 | < 4.70 | < 4.70 | – |
| CCCCn1c(/C=C/c2ccc3c(c2)OCO3)nc2ccccc2c1=O | < 4.70 | < 4.70 | < 4.70 | < 4.70 | – |
| CN(C)CCCn1c(/C=C/c2ccc(Cl)cc2Cl)nc2ccccc2c1=O | 5.41 | 5.38 | 5.23 | 5.15 | Activity (MGC-803 [5]): 34.55%; Activity (MGC-803 [6]): 12.83%; Activity (MGC-803 [7]): 5.09%; Activity (MGC-803 [8]): 11.4%; Activity (MGC-803 [9]): 20.64%; Activity (MGC-803 [10]): 54.16%; Activity (MGC-803 [11]): 29.35%; Activity (MGC-803 [12]): 31.98% |
| COc1ccc(/C=C/c2nc3ccccc3c(=O)n2CCN(C)C)cc1OC | < 4.70 | < 4.70 | < 4.70 | < 4.70 | – |
| CN(C)CCn1c(/C=C/c2ccc(F)cc2)nc2ccccc2c1=O | < 4.70 | < 4.70 | < 4.70 | < 4.70 | – |
| CN(C)CCCn1c(/C=C/c2ccccc2Br)nc2cc(Cl)ccc2c1=O | 4.90 | 5.09 | 5.13 | 4.88 | – |
| CCCCn1c(/C=C/c2ccc(OC)c(OC)c2)nc2ccccc2c1=O | < 4.70 | < 4.70 | < 4.70 | < 4.70 | – |
| CN(C)CCn1c(/C=C/c2ccc3c(c2)OCO3)nc2ccccc2c1=O | < 4.70 | < 4.70 | < 4.70 | < 4.70 | – |
| COc1cc2nc(/C=C/c3ccc(Cl)cc3Cl)n(CCCN(C)C)c(=O)c2cc1OC | 5.23 | 5.19 | 5.20 | 4.89 | – |
| CCCCn1c(/C=C/c2ccc(Cl)cc2Cl)nc2ccccc2c1=O | < 4.70 | < 4.70 | < 4.70 | < 4.70 | – |
| COc1ccc(/C=C/c2nc3cc(OC)c(OC)cc3c(=O)n2CCCN(C)C)cc1OC | – | – | – | < 4.70 | – |
| CN(C)CCCn1c(/C=C/c2ccc([N+](=O)[O-])cc2)nc2cc(Cl)ccc2c1=O | 5.08 | 5.13 | 5.26 | 4.99 | – |
| CCCCn1c(/C=C/c2cccc(O)c2)nc2ccccc2c1=O | < 4.70 | < 4.70 | < 4.70 | < 4.70 | – |
| CCCCn1c(/C=C/c2cccc([N+](=O)[O-])c2)nc2ccccc2c1=O | < 4.70 | < 4.70 | < 4.70 | < 4.70 | – |
| CCCCn1c(/C=C/c2ccccc2Br)nc2ccccc2c1=O | < 4.70 | < 4.70 | < 4.70 | < 4.70 | – |
| CN(C)CCCn1c(/C=C/c2ccc3c(c2)OCO3)nc2cc(Cl)ccc2c1=O | < 4.70 | < 4.70 | < 4.70 | < 4.70 | – |
| CN(C)CCCn1c(/C=C/c2ccc(Cl)cc2Cl)nc2cc(Cl)ccc2c1=O | 5.24 | 5.07 | 4.88 | 4.89 | – |

| SMILES | pIC50 (MGC-803 [1]) | pIC50 (HepG2) | pIC50 (NCI-H460) | pIC50 (A-375) | further results |
| --- | --- | --- | --- | --- | --- |
| CN(C)CCCn1c(/C=C/c2cccc(O)c2)nc2cc(Cl)ccc2c1=O | < 4.70 | < 4.70 | 4.98 | < 4.70 | – |
| COc1cc2nc(/C=C/c3ccc([N+](=O)[O-])cc3)n(CCCN(C)C)c(=O)c2cc1OC | – | – | – | < 4.70 | – |
| COc1cc2nc(/C=C/c3cccc(O)c3)n(CCCN(C)C)c(=O)c2cc1OC | – | – | – | < 4.70 | – |
| CN(C)CCCn1c(/C=C/c2ccccc2Br)nc2ccccc2c1=O | 4.84 | 5.30 | 5.18 | 5.08 | – |
| CN(C)CCn1c(/C=C/c2ccc(Cl)cc2Cl)nc2ccccc2c1=O | < 4.70 | < 4.70 | < 4.70 | < 4.70 | – |
| CN(C)CCn1c(/C=C/c2ccccc2Br)nc2ccccc2c1=O | < 4.70 | < 4.70 | < 4.70 | < 4.70 | – |
| CCCCn1c(/C=C/c2ccc(Cl)cc2)nc2ccccc2c1=O | < 4.70 | < 4.70 | < 4.70 | < 4.70 | – |
| CN(C)CCn1c(/C=C/c2ccc(Cl)cc2)nc2ccccc2c1=O | < 4.70 | < 4.70 | < 4.70 | < 4.70 | – |
| COc1cc2nc(/C=C/c3cccc([N+](=O)[O-])c3)n(CCCN(C)C)c(=O)c2cc1OC | – | – | – | < 4.70 | – |
| CN(C)CCCn1c(/C=C/c2ccc(F)cc2)nc2cc(Cl)ccc2c1=O | < 4.70 | < 4.70 | < 4.70 | < 4.70 | – |
| COc1cc2nc(/C=C/c3ccc4c(c3)OCO4)n(CCCN(C)C)c(=O)c2cc1OC | – | – | – | < 4.70 | – |
| COc1ccc(/C=C/c2nc3cc(Cl)ccc3c(=O)n2CCCN(C)C)cc1OC | < 4.70 | < 4.70 | < 4.70 | < 4.70 | – |
| CN(C)CCCn1c(/C=C/c2ccc(F)cc2)nc2ccccc2c1=O | < 4.70 | < 4.70 | < 4.70 | < 4.70 | – |
| CN(C)CCCn1c(/C=C/c2ccc(Cl)cc2)nc2ccccc2c1=O | < 4.70 | < 4.70 | < 4.70 | < 4.70 | – |
| COc1cc2nc(/C=C/c3ccccc3Br)n(CCCN(C)C)c(=O)c2cc1OC | – | – | – | < 4.70 | – |
| CN(C)CCCn1c(/C=C/c2cccc([N+](=O)[O-])c2)nc2cc(Cl)ccc2c1=O | 5.38 | 5.21 | 5.23 | 4.86 | – |
| CN(C)CCn1c(/C=C/c2cccc([N+](=O)[O-])c2)nc2ccccc2c1=O | < 4.70 | < 4.70 | < 4.70 | < 4.70 | – |
| CN(C)CCCn1c(/C=C/c2ccc(Cl)cc2)nc2cc(Cl)ccc2c1=O | 5.16 | 5.19 | 5.11 | 4.85 | – |
| CN(C)CCn1c(/C=C/c2ccc([N+](=O)[O-])cc2)nc2ccccc2c1=O | < 4.70 | < 4.70 | < 4.70 | < 4.70 | – |
| CCCCn1c(/C=C/c2ccc([N+](=O)[O-])cc2)nc2ccccc2c1=O | < 4.70 | < 4.70 | < 4.70 | < 4.70 | – |
